Screening results (PubChem BioAssay)
PolyA inhibitor = blocks polyadenylation in yeast reporter cells. activity score, % at 12 µM. actives 0.02% (n = 300,000). S. cerevisiae SKY197-pL101 polyadenylation reporter, beta-gal luminescence; efflux-impaired pdr1/pdr3 knockout yeast; score 100 = 6 SD above DMSO. AID 1875;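 active means lowest replicate activity score at least 50, where 100 means six control SD above control mean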;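 further: yeast exposed to compound for 9 h at 30 °C; higher score means more reporter readthrough which indicates perturbed polyadenylation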
AHR act = human AHR activation | actives 2.5% (n = 320,000) | AHR-responsive luciferase reporter cells, luminescence | P35869 | AID 2796 | activation, % at 5 µM; in the data active means activation above about 47%;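 further: 0% = vehicle wells and 100% = reference agonist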
STAT3 activator = increases IL-6 driven STAT3 reporter signal. U3A cells, IL-6 STAT3-luciferase reporter, luminescence; 100% = signal with IL-6 EC80 alone. activation (% of control), % at 5.6 µM. actives 0.91% (n = 190,000). AID 871;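 active means activation above the screen-wide mean of compound activation plus 3 SD, cut at about 130% in these data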;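 further: 0% = background luminescence of wells with medium and substrate only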
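Test system: STAT3-luciferase reporter U3A cells; Detection: reporter luminescence signal; Times: 1 h compound pre-exposure, 6 h IL-6 stimulation, 37 °C; Benchmarks: IL-6-only high control; Also added: IL-6 stimulus at 33 ng/mL final.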
HSF1 inh = HSF1 inhibition; NIH3T3-HGL HSE-luciferase, MG132-induced, luminescence 8 h; hits give low values; activity change, negative = inhibition, % at 7.5 µM (by protocol); actives 0.77% (n = 300,000); AID 2098;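 active means more than half of replicate wells show activity change below -50%, luminescence cut by over half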;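 further: luciferase reports HSF-1 transcriptional activity via heat shock element; 0% = median of DMSO wells and -100% = zero luminescence signal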
PERK inhibitor = inhibitors of human PERK kinase. Q9NZJ5. CHO PERK-DD fusion, SEAP luminescence translation reporter. inhibition, % at 5.6 µM. actives 0.17% (n = 220,000). AID 1416;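 active means inhibition above the mean inhibition of all tested compounds plus 3 SD, set separately per screening campaign, cut at about 2.9% in these data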;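 further: PERK kinase domain activated by AP20187 dimerizer at 100 nM; 0% = DMSO with dimerizer and 100% = rapamycin at 8.4 µM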
Target sequence (Q9NZJ5 whole entry, looked up, the tested form may be a part): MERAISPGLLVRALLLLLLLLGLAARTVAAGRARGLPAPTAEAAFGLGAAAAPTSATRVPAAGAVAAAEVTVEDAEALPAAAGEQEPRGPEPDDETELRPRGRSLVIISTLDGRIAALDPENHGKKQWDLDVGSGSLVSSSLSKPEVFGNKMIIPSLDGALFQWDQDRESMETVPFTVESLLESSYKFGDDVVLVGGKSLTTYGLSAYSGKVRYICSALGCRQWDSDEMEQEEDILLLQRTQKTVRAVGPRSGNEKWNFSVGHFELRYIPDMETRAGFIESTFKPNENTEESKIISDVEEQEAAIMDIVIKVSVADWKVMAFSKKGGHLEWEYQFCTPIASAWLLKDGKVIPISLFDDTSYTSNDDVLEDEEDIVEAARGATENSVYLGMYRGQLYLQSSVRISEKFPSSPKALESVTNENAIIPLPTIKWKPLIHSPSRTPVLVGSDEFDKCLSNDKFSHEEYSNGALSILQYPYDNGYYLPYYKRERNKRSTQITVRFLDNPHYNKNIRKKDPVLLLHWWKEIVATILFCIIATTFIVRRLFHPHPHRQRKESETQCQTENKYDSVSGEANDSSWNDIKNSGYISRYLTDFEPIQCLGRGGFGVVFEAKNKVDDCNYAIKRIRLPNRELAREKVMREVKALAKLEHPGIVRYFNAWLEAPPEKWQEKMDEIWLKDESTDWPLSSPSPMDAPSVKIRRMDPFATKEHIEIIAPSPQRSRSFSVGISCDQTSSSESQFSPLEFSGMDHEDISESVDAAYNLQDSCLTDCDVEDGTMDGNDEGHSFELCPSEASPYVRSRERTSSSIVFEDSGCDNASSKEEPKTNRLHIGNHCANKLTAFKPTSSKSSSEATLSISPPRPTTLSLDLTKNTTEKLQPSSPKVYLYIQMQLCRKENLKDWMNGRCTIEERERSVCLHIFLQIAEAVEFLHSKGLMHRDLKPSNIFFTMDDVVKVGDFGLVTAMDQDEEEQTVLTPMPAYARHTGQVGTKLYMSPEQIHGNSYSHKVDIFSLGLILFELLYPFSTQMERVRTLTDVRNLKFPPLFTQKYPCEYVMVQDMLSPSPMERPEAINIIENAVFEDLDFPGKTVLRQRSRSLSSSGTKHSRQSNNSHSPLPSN
Hsp70 act = transcriptional activators of Hsp70; HeLa Hsp70 promoter luciferase reporter, luminescence; scaled: vehicle 0, proteasome-inhibitor control 100%; activation, % at 10 µM; actives 0.04% (n = 200,000); AID 1203;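 active means activation above the mean across all tested compounds plus 3 SD, cutoff set per campaign, cut at about 5.5% in these data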;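 further: 100% = MG132 at 30 µM as the positive control and 0% = DMSO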
* marks the source's active call; other numbers are inactive results; . = not tested or not shown. Shown are actives, neighbours in structure and some others; about 3.6% of the full set was active somewhere.

SMILES	PolyA inhibitor	AHR act	STAT3 activator	HSF1 inh	PERK inhibitor	Hsp70 act
Cc1cc(N/N=C/c2ccccc2Br)nc2ccccc12	0	52*	95	-8	0	0
COc1cc(-c2noc(C)c2C#Cc2nccn2C)cc(OC)c1OC	-5	66*	.	2	.	.
CC(=O)C1C(c2ccccc2)c2c(noc2C)CC1(C)O (configuration not stated)	-7	-2	.	-8	3.2*	.
COc1ccc(-c2c(-c3ccsc3)oc3ccc(N4CCOCC4)cc23)cn1	14	59*	.	1	.	.
O=C(NCc1ccncc1)Nc1ccc(Cl)cc1Cl	9	49*	96	-3	0	0
OC1(c2nc3ccccc3[nH]2)CCCCC1	4	0	.	6	.	.
Fc1ccc(-c2cc(-c3ccccc3)nc(-n3cccn3)n2)cc1	-5	-10	82	-69*	1	0
COc1cc(CNc2ccc(CNc3ncn[nH]3)cc2)ccc1OCC(=O)NC(C)(C)C	13	56*	102	12	0	0
O=C(Nc1ccc(F)cc1)Nc1csc2ccccc12	7	75*	.	41	0	.
CC(=O)Nc1ccc(/C=C/c2nc3ccccc3o2)cc1	10	-4	.	22	.	.
Cc1ccc(NC(=O)c2cnn(-c3ccccc3)c2C)cc1	5	-10	.	37	.	.
Cn1c2c(c(=O)n(C)c1=O)C(CC(=O)Nc1ccccc1F)C(=O)N2 (configuration not stated)	1	1	.	0	1	.
COc1ccc(C(=O)Nc2ccccc2C(=O)Nc2cccnc2)cc1	24	44	.	9	.	.
O=C(N/N=C\c1cccs1)c1sccc1-n1cccc1	2	67*	105	2	1	0
Cc1ccccc1CC1(CO)CCCN(C(=O)CCCN2CCCCC2=O)C1 (configuration not stated)	2	1	106	1	2	0
O=C(CN1C(=O)C(=O)N(C2CCCC2)C1=O)Nc1ccc(OC(F)F)cc1	.	0	.	.	.	.
COc1ccc(-c2cc(-c3c(O)c(OC)c4occc4c3OC)[nH]n2)cc1	-15	69*	90	-2	-1	0
CCCN(CC(=O)Nc1ccccc1C)CC(=O)Nc1ccc(Br)cc1F	12	11	.	10	.	.
O=C(Nc1ccccc1F)c1cc(-c2ccco2)nc2ccccc12	-26	60*	.	2	.	.
O=C(O)C1CCN(C(=O)NC2CCCCC2)CC1	-15	-1	99	-20	2.9*	0
Cc1ccc2cc(C=O)c(Cl)nc2c1	4	2	98	-3	2	0
CCOc1ccccc1OCCOCCOc1c(Cl)cccc1Cl	2	21	105	-53*	0	0
COc1ccc(NC(=O)CSCC(=O)NC2(C)CCS(=O)(=O)C2)cc1 (configuration not stated)	3	3	.	-5	.	.
Cc1cc(Br)cc(/C=N/NC(=O)c2ccc3c(c2)OCO3)c1O	-1	62*	.	8	.	.
Cc1cc(NC(=O)c2ccc(C)c(C)c2)no1	17	-3	.	18	.	.
SMILES	PolyA inhibitor	AHR act	STAT3 activator	HSF1 inh	PERK inhibitor	Hsp70 act
O=C(O)C(=O)Nc1ccc(NC(=O)C(c2ccccc2)c2ccccc2)cc1	3	.	.	-55*	.	.
Cc1cc2ccccn2c1C(=O)c1cc([N+](=O)[O-])cc([N+](=O)[O-])c1	-50	-1	90	7	0	0
Cc1cc(=O)oc2cc(OCc3ccccc3)ccc12	-15	-3	.	38	.	.
CC(C)(C)OC(=O)CNC(=O)c1nc[nH]c1C(=O)N1CCNCC1	1	2	.	1	.	.
COc1ccc(-c2nc3ccccn3c2C=O)cc1	-6	55*	96	5	1	0
Nc1cc(N)nc(SCC(=O)NCc2ccc3c(c2)OCO3)n1	.	3	.	.	.	.
CCN1C(=O)/C(=C\c2ccc(-c3cccc(C(=O)OC)c3)o2)SC1=Nc1ccc(C(=O)O)cc1	-35	1	.	1	.	.
